Reference: ChEMBL document CHEMBL3525939, “Organic cation transporter-mediated renal secretion of ipratropium and tiotropium in rats and humans” (Drug Metab Dispos, 2011)

How the values were obtained:
[1] = tested on: Kidney; test: Drug uptake in Wistar rat kidney slice at 10 nM at pH 7.4 at 37 degC after 1 min relative to control in presence of 1 mM imipramine; type: ADME, tissue-based; design: interact cpd dose 1 mM; settings: pH 7.4, 1 min, 0.01 µM
Procedure, shortened: (§1)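 Rat kidney slices incubated with [3H]ipratropium or [3H]tiotropium (10 nM) for 1 min at 37°C and pH 7.4. Each inhibitor given at 1 mM. Adhering water estimated from [14C]inulin uptake. Uptake expressed as percent of control without inhibitor. Mean ± SEM of 4 slices; significance by Student's t-test, p<0.05.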

[2] = tested on: Kidney; test: Drug uptake in Wistar rat kidney slice at 10 nM at pH 7.4 at 37 degC after 1 min relative to control in presence of 1 mM cimetidine; type: ADME, tissue-based; design: interact cpd dose 1 mM; settings: pH 7.4, 1 min, 0.01 µM; procedure, shortened: as §1
[3] = tested on: Kidney; test: Drug uptake in Wistar rat kidney slice at 10 nM at pH 7.4 at 37 degC after 1 min relative to control in presence of 1 mM quinidine; type: ADME, tissue-based; design: interact cpd dose 1 mM; settings: pH 7.4, 1 min, 0.01 µM; procedure, shortened: as §1
[4] = tested on: Kidney; test: Drug uptake in Wistar rat kidney slice at 10 nM at pH 7.4 at 37 degC after 1 min relative to control in presence of 1 mM PAH; type: ADME, tissue-based; design: interact cpd dose 1 mM; settings: pH 7.4, 1 min, 0.01 µM; procedure, shortened: as §1
[5] = tested on: Kidney; test: Drug uptake in Wistar rat kidney slice at 10 nM at pH 7.4 at 37 degC after 1 min relative to control in presence 1 mM MPP+; type: ADME, tissue-based; design: interact cpd dose 1 mM; settings: pH 7.4, 1 min, 0.01 µM; procedure, shortened: as §1
[6] = tested on: Kidney; test: Drug uptake in Wistar rat kidney slice at 10 nM at pH 7.4 at 37 degC after 1 min relative to control in presence of ipratropium; type: ADME, tissue-based; settings: pH 7.4, 1 min, 0.01 µM; procedure, shortened: as §1
[7] = tested on: Kidney; test: Drug uptake in Wistar rat kidney slice at 10 nM at pH 7.4 at 37 degC after 1 min relative to control in presence of 1 mM TEA+; type: ADME, tissue-based; design: interact cpd dose 1 mM; settings: pH 7.4, 1 min, 0.01 µM; procedure, shortened: as §1
[8] = target: T1, OCT2 (SLC22A2) (Homo sapiens, UniProt O15244); test: Drug uptake in human Oct2 expressed HEK293 cells at 10 nM at pH 7.4 at 37 degC after 1 min relative to mock cells; type: ADME, cell-based; settings: HEK293 cells expressing human Oct2, pH 7.4, read-out: FC
T1 sequence (O15244 whole entry): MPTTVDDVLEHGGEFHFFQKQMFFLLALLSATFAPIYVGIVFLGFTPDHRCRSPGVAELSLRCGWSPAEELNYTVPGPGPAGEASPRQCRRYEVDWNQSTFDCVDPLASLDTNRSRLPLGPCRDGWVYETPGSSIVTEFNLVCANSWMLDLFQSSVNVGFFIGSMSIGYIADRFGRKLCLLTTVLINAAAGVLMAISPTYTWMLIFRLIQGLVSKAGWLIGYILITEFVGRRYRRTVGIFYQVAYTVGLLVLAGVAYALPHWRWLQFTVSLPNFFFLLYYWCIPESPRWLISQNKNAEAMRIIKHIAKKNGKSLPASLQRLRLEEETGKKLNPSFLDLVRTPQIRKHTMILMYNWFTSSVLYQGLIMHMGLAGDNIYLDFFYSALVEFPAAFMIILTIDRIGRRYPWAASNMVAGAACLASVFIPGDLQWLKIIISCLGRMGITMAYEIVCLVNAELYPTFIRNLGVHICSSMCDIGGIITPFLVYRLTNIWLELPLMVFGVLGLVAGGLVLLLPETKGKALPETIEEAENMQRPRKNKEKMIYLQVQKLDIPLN
Procedure, shortened: (§2)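 Transfected HEK293 cells (antibiotic-selected; DMEM with 10% FBS) plated at 1 × 10^5 cells/cm2 and used after 2 days. Uptake of [3H]ipratropium or [3H]tiotropium (10 nM) for 1 min at pH 7.4, 37°C, in HEPES-buffered saline. Cells washed ice-cold, lysed in Triton X-100, counted by scintillation, normalised to protein. Uptake compared with vector-only Mock cells. n = 4.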

[9] = target: T2, Oct2 (Slc22a2) (Rattus norvegicus, UniProt Q9R0W2); test: Drug uptake in rat Oct2 expressed HEK293 cells at 10 nM at pH 7.4 at 37 degC after 1 min relative to mock cells; type: ADME, cell-based; settings: HEK293 cells expressing rat Oct2, pH 7.4, read-out: FC; procedure, shortened: as §2
T2 sequence (Q9R0W2 whole entry): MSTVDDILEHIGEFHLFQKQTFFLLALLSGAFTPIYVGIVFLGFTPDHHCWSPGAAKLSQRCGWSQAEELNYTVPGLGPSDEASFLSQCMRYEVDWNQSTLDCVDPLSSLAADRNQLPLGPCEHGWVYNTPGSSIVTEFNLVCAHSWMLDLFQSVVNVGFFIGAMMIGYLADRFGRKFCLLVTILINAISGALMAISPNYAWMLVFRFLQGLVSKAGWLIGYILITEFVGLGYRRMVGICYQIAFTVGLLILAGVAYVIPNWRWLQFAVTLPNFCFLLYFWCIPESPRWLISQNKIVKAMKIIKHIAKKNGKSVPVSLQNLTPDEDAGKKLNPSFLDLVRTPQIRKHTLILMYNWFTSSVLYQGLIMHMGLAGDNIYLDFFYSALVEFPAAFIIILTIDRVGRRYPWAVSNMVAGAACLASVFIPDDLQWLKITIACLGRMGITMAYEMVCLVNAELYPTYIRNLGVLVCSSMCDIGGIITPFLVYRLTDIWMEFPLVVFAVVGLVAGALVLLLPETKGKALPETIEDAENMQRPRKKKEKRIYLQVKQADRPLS

[10] = tested on: Kidney; test: Drug uptake in Wistar rat kidney slice at 10 nM at pH 7.4 at 37 degC after 1 min; type: ADME, tissue-based; settings: pH 7.4, 1 min, 0.01 µM; procedure, shortened: as §1
[11] = target: T3, Oct1 (Slc22a1) (Rattus norvegicus, UniProt Q63089); test: Drug uptake in rat Oct1 expressed HEK293 cells at 10 nM at pH 7.4 at 37 degC after 1 min relative to mock cells; type: ADME, cell-based; settings: HEK293 cells expressing rat Oct1, pH 7.4, read-out: FC; procedure, shortened: as §2
T3 sequence (Q63089 whole entry): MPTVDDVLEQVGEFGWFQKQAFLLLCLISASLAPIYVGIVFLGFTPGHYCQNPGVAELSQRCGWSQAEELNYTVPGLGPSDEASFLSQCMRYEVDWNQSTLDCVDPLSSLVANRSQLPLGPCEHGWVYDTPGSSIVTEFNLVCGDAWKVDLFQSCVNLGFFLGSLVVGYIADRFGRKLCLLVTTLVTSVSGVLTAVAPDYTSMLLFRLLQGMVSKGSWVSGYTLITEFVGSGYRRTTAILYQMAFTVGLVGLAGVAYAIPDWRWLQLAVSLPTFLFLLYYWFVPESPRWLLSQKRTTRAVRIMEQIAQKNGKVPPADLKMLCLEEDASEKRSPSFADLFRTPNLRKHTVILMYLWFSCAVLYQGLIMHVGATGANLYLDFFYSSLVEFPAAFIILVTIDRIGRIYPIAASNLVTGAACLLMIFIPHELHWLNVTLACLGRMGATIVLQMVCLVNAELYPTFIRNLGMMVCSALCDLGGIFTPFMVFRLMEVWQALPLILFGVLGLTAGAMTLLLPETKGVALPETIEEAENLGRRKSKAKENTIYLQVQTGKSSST

[12] = tested on: Kidney; test: Drug uptake in Wistar rat kidney slice at 10 nM at pH 7.4 at 37 degC after 1 min relative to control in presence of 1 mM estrone 3-sulfate; type: ADME, tissue-based; design: interact cpd dose 1 mM; settings: pH 7.4, 1 min, 0.01 µM; procedure, shortened: as §1
[13] = target: T4, Solute carrier family 22 member 2 (Rattus norvegicus, UniProt Q9R0W2); test: Binding affinity to rat Oct2 assessed as transporter-mediated drug uptake; type: ADME
T4 sequence (Q9R0W2 whole entry): T2 sequence (Q9R0W2 whole entry)
Procedure, shortened: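 [3H]ipratropium (10 nM) uptake into HEK293/rOct2 cells over 30 sec at pH 7.4, 37°C, in HEPES-buffered saline transport buffer. Mock-cell uptake subtracted to give transporter-mediated uptake. Cells lysed in Triton X-100, counted by liquid scintillation, normalised to protein. Km and Vmax from non-linear least-squares fit to Michaelis-Menten equation. n = 4, mean ± SEM.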

[14] = substrate: NCCc1ccc(O)c(O)c1; test: cells, lysate or membranes named

Molecule: C[N+]1(C)[C@@H]2C[C@@H](OC(=O)C(O)(c3cccs3)c3cccs3)C[C@@H]1[C@H]1O[C@H]12.[Br-]
- Drug uptake [1]: 36.7%
- Drug uptake [2]: 54.5%
- Drug uptake [3]: 34.9%
- Drug uptake [4]: 97.4%
- Drug uptake [5]: 39.8%
- Drug uptake [6]: 25.6%
- Drug uptake [7]: 67.3%
- uptake ratio at 1 min, 0.01 µM [8]: 8.5
- uptake ratio at 1 min, 0.01 µM [9]: 3
- Drug uptake [10]: 100%
- uptake ratio at 1 min, 0.01 µM [11]: 8.4
- Drug uptake [12]: 104%

Molecule: C[n+]1ccc(-c2ccccc2)cc1
- Km [13]: 17 µM

B1: Solute carrier family 22 member 2 (Rattus norvegicus) (protein)
chain: T2 sequence (Q9R0W2 whole entry)
- Km [14]: 650 µM
